Assay [1] in a line: inhibitors of TNFa-induced NFkB p65 translocation, primary screen, imaging, HUVEC, MLSMR starter and 10KST1 sets (AID 438;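 active = inhibition above 20% together with a positive visual image hit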;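 note: compound added about 3h40 before a 20 min TNFalpha stimulation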;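 for inhibition: signal is the nuclear over cytoplasmic p65 intensity ratio per well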). To be noted: HUVEC TNFa-induced p65 nuclear translocation; cell count: measured here: nuclei count (cytotoxicity indicator), at 2.08 µM; inhibition: at 2 µM, stronger effect = higher value, 0% TNFa-plus-vehicle, 100% no-TNFa wells.
Assay [2] is described as follows: inhibitors of E-selectin induction by TNFa, primary screen, imaging, HUVEC, immunofluorescence, MLSMR starter and 10KST1 sets (AID 487).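 For inhibition: signal is fraction of cell area covered by stained E-selectin grains.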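 For nuclei count: 100% = median nuclei count of all wells on the same plate.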 As to conditions: HUVEC TNFalpha-induced E-selectin immunofluorescence imaging, at 2 µM; inhibition: stronger effect = higher value; nuclei count: measured here: cell number, toxicity.
Assay [3] is described as follows: DUSP6 inhibitors restoring Erk phosphorylation by chemical complementation, primary imaging in DUSP6-transfected HeLa (AID 609;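 active = compounds giving at least 50% inhibition in the cell-based MKP-3 phosphatase rescue imaging test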;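 for inhibition: phospho-Erk level distribution per well compared with pooled transfected vehicle control wells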). As to conditions: HeLa MKP-3 transfected, phospho-Erk imaging KS statistic, at 10 µM, cells stimulated with TPA for 15 min.
Assay [4] addresses Dual specificity protein phosphatase 6 (Homo sapiens) (UniProt Q16828). The description is as above. To be noted: HeLa MKP-3 transfected, phospho-Erk imaging KS statistic; at 10 µM; stronger effect = higher value; cells stimulated with TPA for 15 min.
In assay [5] the target is Voltage-gated potassium channel subunit beta-2 (Rattus norvegicus) (UniProt P62483). Put plainly: KvBeta enzyme negative modulators, primary screen, biochemical, NADPH fluorescence (AID 622;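 active = fluorescence slope higher than the sample average by over 3 SD, cut at about -0.22 in these data, passing the limit was not always enough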;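 note: slope of raw intensity against log time taken from 70 to 1610 s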). As to conditions: recombinant KvBeta, 4-cyanobenzaldehyde reduction, at 10 µM, stronger effect = higher value.
The target is the same in assay [6]. Put plainly: KvBeta positive modulators, primary screen, biochemical, NADPH fluorescence (AID 623;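 active = NADPH fluorescence slope more negative than the mean of all samples by about 3 SD, 99.7% confidence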;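 note: fluorescence intensity change per second fitted from 20 to 320 s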). As to conditions: Recombinant KvBeta, NADPH fluorescence decrease slope, 10 min; at 10 µM; stronger effect = lower value.
Assay [7] deals with Alpha-2C adrenergic receptor (Homo sapiens) (UniProt P18825). Put plainly: modulators of alpha2C/GIRK thallium flux, primary screen, cell-based, HEK293 alpha2C/GIRK1/2 (AID 624;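 active = fluorescence slope after compound addition differing from the mean of all screened samples at 99.7% confidence, in either direction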;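 note: slope of fluorescence ratio to pre-addition baseline per second over 15 to 24 s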). To be noted: thallium flux BTC fluorescence, at 10 µM, actives lie on both sides.
The nature of assay [8]: inhibitors of larval lipid processing in zebrafish, primary screen, whole organism, PED6 fluorescence, gall bladder and intestine (AID 686;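 active = a full or partial loss of lipid-probe fluorescence in the fish gall bladder, intestine or both, judged by eye; inactive = no fluorescence loss, or compound toxic to the fish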;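 note: larvae 5 to 7 days old with five fish per well; signal comes from phospholipase A2 cleavage of quenched PED6 carried via bile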). To be noted: Zebrafish larvae PED6 lipid processing, fluorescence scoring; screened at 20 µM (by protocol). The procedure, abridged: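 System: live zebrafish larvae aged 5-7 days, whole organism; measure: graded gall bladder and intestinal fluorescence inhibition per well; incubation: overnight exposure; reagent: ingested quenched lipid PED6 at 100 nM; signal: By-eye fluorescence microscopy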

Assay [9] in a line: inhibitors of Chlamydomonas gravitaxis, primary screen, whole organism, Chlamydomonas reinhardtii, WT vs cilia-less mutant, absorbance, 96-well (AID 463189;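 active = inhibition at or above 50% relative to wild type and mutant plate controls; inactive = inhibition below 50%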;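 note: 0% = wild type cc124 cells in DMSO and 100% = ciliumless bld1 mutant cells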). As to conditions: OD600 absorbance, 2 days, at 10 µM, stronger effect = higher value.
Where [10] appears, read: measured here: cell density z-score.
Where [11] appears, read: measured here: nuclear c-Myc green intensity z-score.
The mark [12] stands for this setting: measured here: nuclear pErk red intensity z-score, stronger effect = higher value.

The source made the active and inactive calls.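 Rule for the calls, unless noted: active = visually confirmed hit in the image check and inhibition above 20%; inconclusive = visually confirmed hit but inhibition not above 20%; inactive = no visual hit in the image check.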

Sequence of Dual specificity protein phosphatase 6 (Homo sapiens) (Q16828 whole entry, looked up): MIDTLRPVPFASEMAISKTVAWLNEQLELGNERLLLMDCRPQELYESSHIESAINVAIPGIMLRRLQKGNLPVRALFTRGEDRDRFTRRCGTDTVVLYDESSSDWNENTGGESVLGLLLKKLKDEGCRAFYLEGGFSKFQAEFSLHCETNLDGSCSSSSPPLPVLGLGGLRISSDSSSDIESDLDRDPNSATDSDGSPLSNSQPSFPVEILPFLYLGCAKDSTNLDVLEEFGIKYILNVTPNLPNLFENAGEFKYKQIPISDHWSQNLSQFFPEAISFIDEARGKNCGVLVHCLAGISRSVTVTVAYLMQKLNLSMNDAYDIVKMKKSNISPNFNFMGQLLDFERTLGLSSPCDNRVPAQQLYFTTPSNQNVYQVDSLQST
Sequence of Alpha-2C adrenergic receptor (Homo sapiens) (P18825 whole entry, looked up): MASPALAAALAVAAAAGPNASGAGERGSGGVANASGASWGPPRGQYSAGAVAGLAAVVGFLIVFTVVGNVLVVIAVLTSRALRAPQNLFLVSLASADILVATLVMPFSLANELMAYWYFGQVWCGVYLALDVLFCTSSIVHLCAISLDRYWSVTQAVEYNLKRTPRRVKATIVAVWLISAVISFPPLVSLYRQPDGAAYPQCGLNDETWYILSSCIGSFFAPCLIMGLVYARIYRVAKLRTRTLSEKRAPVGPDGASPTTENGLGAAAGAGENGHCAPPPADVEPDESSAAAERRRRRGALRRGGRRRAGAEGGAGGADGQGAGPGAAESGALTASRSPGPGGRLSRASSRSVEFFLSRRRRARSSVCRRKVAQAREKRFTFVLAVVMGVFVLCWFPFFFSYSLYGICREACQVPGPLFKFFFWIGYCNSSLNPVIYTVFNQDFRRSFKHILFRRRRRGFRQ
Sequence of Voltage-gated potassium channel subunit beta-2 (Rattus norvegicus) (P62483 whole entry, looked up): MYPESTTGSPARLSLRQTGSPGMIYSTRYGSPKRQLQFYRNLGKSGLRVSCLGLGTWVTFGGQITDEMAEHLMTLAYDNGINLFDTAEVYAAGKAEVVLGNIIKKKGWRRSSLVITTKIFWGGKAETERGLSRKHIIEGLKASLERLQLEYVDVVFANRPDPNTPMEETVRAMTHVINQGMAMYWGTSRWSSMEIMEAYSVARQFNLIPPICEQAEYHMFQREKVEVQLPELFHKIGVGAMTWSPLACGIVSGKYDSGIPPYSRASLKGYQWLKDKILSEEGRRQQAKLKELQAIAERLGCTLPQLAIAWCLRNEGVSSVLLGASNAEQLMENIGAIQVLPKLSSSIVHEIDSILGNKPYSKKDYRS

For `CCOCCSc1nc2c(c(=O)[nH]c(=O)n2C)n1CCCc1ccccc1`, the cell count in assay [1] turned out to be 487. The inhibition in assay [1] was -2.4% (inactive); in assay [2], -80.2% (inactive); in assay [4], -3.5% (inactive); in assay [9] it was -2.75% (inactive). For the same molecule, the nuclei count in assay [2] is 133%. Moreover, the z-score was 0.294 in assay [3] (setting [10]), -0.866 in assay [3] (setting [11]) and -0.255 in assay [3] (setting [12]). Moreover, the fluorescence slope in assay [5] was -0.515 (inactive). Besides, in assay [6], the NADPH fluorescence slope was -6.3e-05 (inactive). For the same molecule, the slope in assay [7] is 0.00557 (inactive). In addition, the result in assay [8] was inactive.
For `CCc1c(C)c(C#N)c2nc3ccccc3n2c1-n1nc(C)cc1C`, the cell count in [1] turned out to be 609. Besides, the inhibition in [1] is -2.3% (inactive); in assay [2], -51.2% (inactive); in [4], 7.93% (inactive); in assay [9], -13.6% (inactive). For the same molecule, in assay [2], the nuclei count worked out at 140%. For the same molecule, the z-score in [3] (setting [10]) is -0.4; in assay [3] (setting [11]), 1.4; in [3] (setting [12]) it was -0.335. The fluorescence slope in [5] is -0.352 (inactive). The NADPH fluorescence slope in assay [6] is -7.9e-05 (inactive). Besides, the slope in assay [7] is 0.00552 (inactive). For the same molecule, the molecule was called inactive in assay [8].
On to `CC(=O)C1(C)OC(N)=C(C#N)C(c2ccccc2)C1(C#N)C#N` (stereo unspecified), for which the cell count in assay [1] was determined as 511. The inhibition in [1] is -7.2% (inactive); in [2], -76.9% (inactive); in [4] it was -2.91% (inactive); in assay [9], 23.7% (inactive). This molecule also showed a nuclei count in assay [2] of 155%. For the same molecule, the z-score is 0.834 in [3] (setting [10]), -0.296 in assay [3] (setting [11]) and -1.55 in assay [3] (setting [12]). The fluorescence slope in [5] is -0.377 (inactive). Also, the NADPH fluorescence slope in assay [6] was 2.9e-06 (inactive). In addition, the slope in [7] is 0.00393 (inactive). For the same molecule, the outcome in assay [8] was inactive.
As for `CC1(C)Cc2c(sc3ncn4nnnc4c23)CO1`, in assay [1], the cell count worked out at 685. The inhibition in assay [1] was -0.9% (inactive); in [2] it was -182% (inactive); in [4], 13.2% (inactive); in assay [9] it was 9.27% (inactive). Also, the nuclei count in assay [2] came to 180%. Moreover, the z-score is 1.78 in assay [3] (setting [10]), -1.07 in assay [3] (setting [11]) and 0.925 in [3] (setting [12]). In [5], the fluorescence slope is -0.522 (inactive). In addition, the NADPH fluorescence slope in assay [6] was -3.9e-05 (inactive). The slope in assay [7] is 0.00539 (inactive). In addition, in assay [8], the molecule was classed as inactive.
As to `CCOC(=O)Cn1c(SC)nc2sc3c(c2c1=O)CC(C)(C)OC3`, the cell count in [1] was 655. Also, the inhibition in assay [1] is -7.4% (inactive); in assay [2], 1.5% (inactive); in [4], -0.159% (inactive); in assay [9], -3.53% (inactive). The same molecule had a nuclei count in assay [2] of 179%. For the same molecule, the z-score was 1.23 in assay [3] (setting [10]), -1.44 in assay [3] (setting [11]) and -0.342 in assay [3] (setting [12]). Besides, the fluorescence slope in assay [5] is -0.459 (inactive). Also, the NADPH fluorescence slope in assay [6] is -0.000276 (inactive). Also, in [7], the slope is 0.00508 (inactive). In addition, the outcome in assay [8] was inactive.
In the case of `CCCC(=O)Nn1cnc2c(c1=O)C1(CCCC1)Cc1ccccc1-2`, the cell count in assay [1] was determined as 558. The inhibition in assay [1] is -2.6% (inactive); in assay [2] it was -157% (inactive); in assay [4], 11.9% (inactive); in [9] it was -19.9% (inactive). The molecule also came in with a nuclei count in assay [2] of 108%. The figures for the z-score in assay [3] (setting [10]), in assay [3] (setting [11]) and in assay [3] (setting [12]) were -0.794, -0.594 and -0.952, respectively. The fluorescence slope in assay [5] was -0.327 (inactive). Besides, the NADPH fluorescence slope in [6] is 2.7e-05 (inactive). Besides, the slope in assay [7] was 0.00422 (inactive). Also, the outcome in assay [8] was inactive.
Turning to `c1coc(CNc2ncnc3ccccc23)c1`, the cell count in [1] is 553. Further, the inhibition in assay [1] was -2.6% (inactive); in assay [2], 2.7% (inactive); in [4] it was 14% (inactive); in assay [9] it was 12.9% (inactive). The nuclei count in [2] worked out at 155%. In addition, the z-score in assay [3] (setting [10]) is 0.847; in [3] (setting [11]) it was -1.11; in assay [3] (setting [12]), 1.51. Moreover, the fluorescence slope in assay [5] was -0.479 (inactive). The NADPH fluorescence slope in assay [6] was -0.000192 (inactive). In addition, the slope in [7] was 0.00559 (inactive). The outcome in [8] was “inactive; toxic”.

The values above are taken from PubChem BioAssay.
